Test results published in ChEMBL document CHEMBL4689842, “EUbOPEN Chemogenomics Library wave 1” (2021).
Where “and” joins values, the source holds several entries; their conditions need not be identical. Equal values may be shown once.

System: U2OS
Assay: Multiplex assay against U2OS
Type: toxicity, cell-based
Details: human
Method in brief: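 Cells were classed with CellPathfinder machine-learning gating, first as Hoechst high-intensity objects or normal cells, then (normal cells) as healthy, pyknosed or fragmented nuclei, and finally (pyknosed cells) as mitotic or apoptotic. Staining of live cells at seeding used Hoechst33342, BioTracker Green Microtubule Cytoskeleton Dye, MitoTracker Red and Annexin V Alexa Fluor 680, with imaging on a CQ1 microscope at 37°C and 5% CO2 after compound addition. Tubulin, mitochondrial-mass and membrane-permeability phenotypes are per cents of healthy-nucleus cells.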

[1] = 12 h, 10 µM, compound concentration 10 uM, replicate 1
[2] = 12 h, 10 µM, compound concentration 10 uM, replicate 2
[3] = 24 h, 10 µM, compound concentration 10 uM, replicate 1
[4] = 24 h, 10 µM, compound concentration 10 uM, replicate 2
[5] = 12 h, 1 µM, compound concentration 1 uM, replicate 1
[6] = 12 h, 1 µM, compound concentration 1 uM, replicate 2
[7] = 24 h, 1 µM, compound concentration 1 uM, replicate 1
[8] = 24 h, 1 µM, compound concentration 1 uM, replicate 2
[9] = 48 h, 10 µM, compound concentration 10 uM, replicate 1
[10] = 48 h, 10 µM, compound concentration 10 uM, replicate 2

**Q.** What does the source list for `Cc1sc2c(c1C)C(c1ccc(Cl)cc1)=N[C@@H](CC(=O)OC(C)(C)C)c1nnc(C)n1-2`?
**A.** Population Apoptotic (%) [1]: 41% and 34%; Population Fragmented Nuclei (%) [1]: 12%; Population Healthy Nuclei (%) [1]: 67% and 58%; Population Hoechst High Intensity Objects (%) [1]: 5% and 6%; Population Membrane Permeable-Phenotype (%) [1]: 21% and 12%; Population Mitochondria Different-Phenotype (%) [1]: 17% and 22%; Population Mitotic Cells (%) [1]: 58% and 65%; Population Normal (%) [1]: 94% and 93%; Population Pyknosed Nuclei (%) [1]: 19% and 20%; Population Tubulin-Different-Phenotype (%) [1]: 17% and 24%; Total Cell Count [1]: 1986; Population Apoptotic (%) [2]: 28% and 14%; Population Fragmented Nuclei (%) [2]: 29% and 21%; Population Healthy Nuclei (%) [2]: 55% and 62%; Population Hoechst High Intensity Objects (%) [2]: 13% and 12%; Population Membrane Permeable-Phenotype (%) [2]: 14%; Population Mitochondria Different-Phenotype (%) [2]: 28% and 33%; Population Mitotic Cells (%) [2]: 71% and 85%; Population Normal (%) [2]: 86% and 87%; Population Pyknosed Nuclei (%) [2]: 15% and 16%; Population Tubulin-Different-Phenotype (%) [2]: 36% and 27%; Population Apoptotic (%) [3]: 88%; Population Fragmented Nuclei (%) [3]: 16% and 20%; Population Healthy Nuclei (%) [3]: 58%; Population Hoechst High Intensity Objects (%) [3]: 5% and 6%; Population Membrane Permeable-Phenotype (%) [3]: 27% and 23%; Population Mitochondria Different-Phenotype (%) [3]: 19% and 29%; Population Mitotic Cells (%) [3]: 12%; Population Normal (%) [3]: 94% and 93%; Population Pyknosed Nuclei (%) [3]: 24% and 20%; Population Tubulin-Different-Phenotype (%) [3]: 30% and 40%; Population Apoptotic (%) [4]: 76% and 64%; Population Fragmented Nuclei (%) [4]: 30% and 25%; Population Healthy Nuclei (%) [4]: 53% and 52%; Population Hoechst High Intensity Objects (%) [4]: 11% and 12%; Population Membrane Permeable-Phenotype (%) [4]: 20% and 18%; Population Mitochondria Different-Phenotype (%) [4]: 30% and 23%; Population Mitotic Cells (%) [4]: 23% and 35%; Population Normal (%) [4]: 88%; Population Pyknosed Nuclei (%) [4]: 15% and 22%; Population Tubulin-Different-Phenotype (%) [4]: 52% and 34%

**Q.** How did the “Population Apoptotic (%)” value [1] turn out when `CN1C(=O)c2sccc2N(C)c2nc(Nc3ccc(S(N)(=O)=O)cc3)ncc21` was run?
**A.** 30% and 31%

**Q.** And the “Population Fragmented Nuclei (%)” value [1]?
**A.** 5% and 4%

**Q.** What about the “Population Healthy Nuclei (%)” value [1] of the same compound?
**A.** 88% and 84%

**Q.** What about the “Population Hoechst High Intensity Objects (%)” value [1] of the same compound?
**A.** 1%

**Q.** What about the “Population Membrane Permeable-Phenotype (%)” value [1] of the same compound?
**A.** 14% and 7%

**Q.** And the “Population Mitochondria Different-Phenotype (%)” value [1]?
**A.** 17% and 22%

**Q.** What about the “Population Mitotic Cells (%)” value [1] of the same compound?
**A.** 70% and 68%

**Q.** And the “Population Normal (%)” value [1]?
**A.** 98%

**Q.** What about the “Population Pyknosed Nuclei (%)” value [1] of the same compound?
**A.** 5% and 10%

**Q.** And the “Population Tubulin-Different-Phenotype (%)” value [1]?
**A.** 15% and 31%

**Q.** What about the “Total Cell Count” value [1] of the same compound?
**A.** 144 and 172

**Q.** What about the “Population Fragmented Nuclei (%)” value [2] of the same compound?
**A.** 6% and 13%

**Q.** What about the “Population Healthy Nuclei (%)” value [2] of the same compound?
**A.** 83% and 78%

**Q.** What about the “Population Hoechst High Intensity Objects (%)” value [2] of the same compound?
**A.** 8% and 19%

**Q.** And the “Population Membrane Permeable-Phenotype (%)” value [2]?
**A.** 19% and 8%

**Q.** And the “Population Mitochondria Different-Phenotype (%)” value [2]?
**A.** 36% and 35%

**Q.** What about the “Population Mitotic Cells (%)” value [2] of the same compound?
**A.** 90% and 66%

**Q.** And the “Population Normal (%)” value [2]?
**A.** 91% and 80%

**Q.** What about the “Population Pyknosed Nuclei (%)” value [2] of the same compound?
**A.** 9% and 7%

**Q.** What about the “Population Tubulin-Different-Phenotype (%)” value [2] of the same compound?
**A.** 18% and 21%

**Q.** What about the “Total Cell Count” value [2] of the same compound?
**A.** 94 and 98

**Q.** And the “Population Apoptotic (%)” value [3]?
**A.** 28% and 42%

**Q.** What about the “Population Fragmented Nuclei (%)” value [3] of the same compound?
**A.** 4% and 6%

**Q.** What about the “Population Healthy Nuclei (%)” value [3] of the same compound?
**A.** 92% and 84%

**Q.** And the “Population Hoechst High Intensity Objects (%)” value [3]?
**A.** 0% and 1%

**Q.** What about the “Population Membrane Permeable-Phenotype (%)” value [3] of the same compound?
**A.** 7% and 6%

**Q.** What about the “Population Mitochondria Different-Phenotype (%)” value [3] of the same compound?
**A.** 15% and 44%

**Q.** And the “Population Mitotic Cells (%)” value [3]?
**A.** 71% and 57%

**Q.** And the “Population Normal (%)” value [3]?
**A.** 99% and 98%

**Q.** What about the “Population Pyknosed Nuclei (%)” value [3] of the same compound?
**A.** 2% and 9%

**Q.** And the “Population Tubulin-Different-Phenotype (%)” value [3]?
**A.** 42%

**Q.** And the “Total Cell Count” value [3]?
**A.** 142 and 237

**Q.** And the “Population Fragmented Nuclei (%)” value [4]?
**A.** 9% and 12%

**Q.** And the “Population Healthy Nuclei (%)” value [4]?
**A.** 80%

**Q.** And the “Population Hoechst High Intensity Objects (%)” value [4]?
**A.** 8% and 12%

**Q.** What about the “Population Membrane Permeable-Phenotype (%)” value [4] of the same compound?
**A.** 11%

**Q.** And the “Population Mitochondria Different-Phenotype (%)” value [4]?
**A.** 57% and 27%

**Q.** What about the “Population Mitotic Cells (%)” value [4] of the same compound?
**A.** 63% and 100%

**Q.** What about the “Population Normal (%)” value [4] of the same compound?
**A.** 91% and 87%

**Q.** What about the “Population Pyknosed Nuclei (%)” value [4] of the same compound?
**A.** 10% and 3%

**Q.** What about the “Population Tubulin-Different-Phenotype (%)” value [4] of the same compound?
**A.** 17% and 40%

**Q.** And the “Total Cell Count” value [4]?
**A.** 112 and 90

**Q.** What does the source list for `COc1cc2nccc(Oc3ccc(NC(=O)Nc4cc(C)on4)c(Cl)c3)c2cc1OC.O`?
**A.** Population Apoptotic (%) [5]: 50% and 42%; Population Fragmented Nuclei (%) [5]: 7% and 3%; Population Healthy Nuclei (%) [5]: 86% and 89%; Population Membrane Permeable-Phenotype (%) [5]: 26%; Population Mitotic Cells (%) [5]: 50% and 57%; Population Normal (%) [5]: 95% and 98%; Population Pyknosed Nuclei (%) [5]: 6% and 7%; Total Cell Count [5]: 193 and 192; Population Apoptotic (%) [6]: 0%; Population Fragmented Nuclei (%) [6]: 10% and 8%; Population Healthy Nuclei (%) [6]: 77% and 91%; Population Hoechst High Intensity Objects (%) [6]: 6% and 14%; Population Membrane Permeable-Phenotype (%) [6]: 25% and 19%; Population Mitochondria Different-Phenotype (%) [6]: 61% and 24%; Population Mitotic Cells (%) [6]: 0%; Population Normal (%) [6]: 93% and 85%; Population Pyknosed Nuclei (%) [6]: 12% and 0%; Population Tubulin-Different-Phenotype (%) [6]: 19%; Total Cell Count [6]: 132 and 71; Population Apoptotic (%) [1]: 70%; Population Fragmented Nuclei (%) [1]: 16%; Population Healthy Nuclei (%) [1]: 57%; Population Hoechst High Intensity Objects (%) [1]: 11%; Population Membrane Permeable-Phenotype (%) [1]: 25%; Population Mitochondria Different-Phenotype (%) [1]: 96%; Population Mitotic Cells (%) [1]: 30%; Population Normal (%) [1]: 88%; Population Pyknosed Nuclei (%) [1]: 25%; Population Tubulin-Different-Phenotype (%) [1]: 100%; Total Cell Count [1]: 152; Population Apoptotic (%) [2]: 71%; Population Fragmented Nuclei (%) [2]: 11%; Population Healthy Nuclei (%) [2]: 75%; Population Hoechst High Intensity Objects (%) [2]: 3%; Population Membrane Permeable-Phenotype (%) [2]: 36%; Population Mitochondria Different-Phenotype (%) [2]: 97%; Population Mitotic Cells (%) [2]: 28%; Population Normal (%) [2]: 96%; Population Pyknosed Nuclei (%) [2]: 12%; Population Tubulin-Different-Phenotype (%) [2]: 97%; Total Cell Count [2]: 58; Population Apoptotic (%) [7]: 73% and 33%; Population Healthy Nuclei (%) [7]: 62% and 92%; Population Membrane Permeable-Phenotype (%) [7]: 42% and 15%; Population Mitotic Cells (%) [7]: 26% and 66%; Population Normal (%) [7]: 95% and 98%; Total Cell Count [7]: 272 and 251; Population Apoptotic (%) [8]: 83% and 100%; Population Fragmented Nuclei (%) [8]: 17% and 9%; Population Healthy Nuclei (%) [8]: 58% and 89%; Population Hoechst High Intensity Objects (%) [8]: 15% and 9%; Population Membrane Permeable-Phenotype (%) [8]: 47% and 17%; Population Mitotic Cells (%) [8]: 16% and 0%; Population Normal (%) [8]: 84% and 90%; Population Pyknosed Nuclei (%) [8]: 24% and 0%; Total Cell Count [8]: 159 and 78; Population Apoptotic (%) [3]: 82%; Population Fragmented Nuclei (%) [3]: 28%; Population Healthy Nuclei (%) [3]: 42%; Population Hoechst High Intensity Objects (%) [3]: 8%; Population Membrane Permeable-Phenotype (%) [3]: 61%; Population Mitochondria Different-Phenotype (%) [3]: 98%; Population Mitotic Cells (%) [3]: 17%; Population Normal (%) [3]: 91%; Population Pyknosed Nuclei (%) [3]: 29%; Population Tubulin-Different-Phenotype (%) [3]: 100%; Total Cell Count [3]: 142; Population Apoptotic (%) [4]: 92%; Population Fragmented Nuclei (%) [4]: 16%; Population Healthy Nuclei (%) [4]: 60%; Population Hoechst High Intensity Objects (%) [4]: 3%; Population Membrane Permeable-Phenotype (%) [4]: 67%; Population Mitochondria Different-Phenotype (%) [4]: 100%; Population Mitotic Cells (%) [4]: 7%; Population Normal (%) [4]: 96%; Population Pyknosed Nuclei (%) [4]: 23%; Population Tubulin-Different-Phenotype (%) [4]: 97%; Total Cell Count [4]: 58; Population Apoptotic (%) [9]: 91%; Population Fragmented Nuclei (%) [9]: 41%; Population Healthy Nuclei (%) [9]: 15%; Population Hoechst High Intensity Objects (%) [9]: 13%; Population Membrane Permeable-Phenotype (%) [9]: 86%; Population Mitochondria Different-Phenotype (%) [9]: 100%; Population Mitotic Cells (%) [9]: 8%; Population Normal (%) [9]: 86%; Population Pyknosed Nuclei (%) [9]: 42%; Population Tubulin-Different-Phenotype (%) [9]: 100%; Total Cell Count [9]: 153; Population Apoptotic (%) [10]: 87%; Population Fragmented Nuclei (%) [10]: 13%; Population Healthy Nuclei (%) [10]: 67%; Population Hoechst High Intensity Objects (%) [10]: 15%; Population Membrane Permeable-Phenotype (%) [10]: 96%; Population Mitotic Cells (%) [10]: 12%; Population Normal (%) [10]: 84%; Population Pyknosed Nuclei (%) [10]: 18%; Total Cell Count [10]: 62
